High-throughput results as filed in PubChem BioAssay.
This is one part of a sample in which hits are shown more often than they occur.
T cruzi growth-1 = inhibitors of T. cruzi proliferation | T. cruzi beta-gal in NIH3T3, GalScreen luminescence, 90 h | inhibition, % at 8.34 µM | 77,000 compounds, 5.9% hits;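 active means mean inhibition above about 93%, with at least 55% of replicates each passing it, limit read from the data, passing the limit was not always enough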
GASC1 inh = KDM4C (human) demethylase inhibition | Q9H3R0 | AID 720574 | GST-KDM4C 2-372, H3K9me3 peptide, LANCE TR-FRET | 96,000 compounds, 0.15% hits | inhibition, % at 12.5 µM;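 active means mean replicate inhibition above about 25%, with at least 55% of replicates also reaching it, limit read from the data, passing the limit was not always enough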
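Assay system: GST-GASC-1 enzyme fragment 2-372 | Amount: 10 nM enzyme | Medium: HEPES buffer, pH 7.5, plus ascorbate | Reagent: H3K9me3 peptide substrate, Fe(II), 2-oxoglutarate | Doses: Single-point compound screen | Incubation: 30 min demethylation and 1 h detection at room temperature | Measured by: LANCE TR-FRET, excitation 340 nm, emissions 618 and 671 nm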
IDH1 R132H inh = IDH1 R132H (human) inhibition | O75874 | IDH1 R132H reductase, diaphorase/resazurin fluorescence, 60 min | inhibition, % at 10 µM | 70,000 compounds, 0.18% hits; in the data active means inhibition above about 34%
Target sequence (O75874 whole entry R132H): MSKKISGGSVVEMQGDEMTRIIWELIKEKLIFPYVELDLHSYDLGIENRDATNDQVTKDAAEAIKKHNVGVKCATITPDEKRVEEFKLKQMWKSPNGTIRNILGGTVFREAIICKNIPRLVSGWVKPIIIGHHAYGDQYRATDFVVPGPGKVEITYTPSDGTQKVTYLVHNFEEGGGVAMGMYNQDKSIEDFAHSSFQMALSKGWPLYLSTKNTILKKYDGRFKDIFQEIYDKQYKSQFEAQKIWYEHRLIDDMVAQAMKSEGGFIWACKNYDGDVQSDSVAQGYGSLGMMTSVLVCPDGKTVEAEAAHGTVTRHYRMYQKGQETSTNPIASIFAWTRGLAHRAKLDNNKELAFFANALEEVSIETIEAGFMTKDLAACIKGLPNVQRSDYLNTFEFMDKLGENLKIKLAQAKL
T cruzi growth-2 = inhibitors of T. cruzi proliferation. shares compounds with T cruzi growth-1. T. cruzi beta-gal in NIH3T3, GalScreen luminescence, 90 h. inhibition, % at 8.35 µM. 5,600 compounds, 72% hits. AID 651739;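 active means mean replicate inhibition above about 95% and at least 55% of replicates individually reaching it, limit read from the data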
T cruzi growth-3 = blocks T. cruzi growth in NIH3T3 host cells; 5,600 compounds, 21% hits; inhibition, % at 2.09 µM; T. cruzi beta-gal in NIH3T3, GalScreen luminescence, 90 h; AID 651740; shares compounds with T cruzi growth-1;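 active means mean inhibition above about 95%, with at least 55% of replicates also reaching it, limit read from the data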
NIH3T3 tox = cytotoxicity in mouse NIH/3T3 fibroblasts. shares compounds with T cruzi growth-1. cytotoxicity (signal decrease), % at 8.35 µM. NIH/3T3 viability, CellTiter-Glo ATP luminescence, 90 h. 5,600 compounds, 14% hits;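 active means mean signal decrease across replicates above about 35% based on untreated-well scatter, with enough replicates individually passing, limit read from the data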
NIH3T3 tox 2 = cytotoxicity in mouse NIH/3T3 fibroblasts; shares compounds with T cruzi growth-1; NIH/3T3 viability, CellTiter-Glo ATP luminescence, 90 h; inhibition, % at 24.9 µM; 5,600 compounds, 56% hits;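 active means mean loss of cell viability signal at or above a set limit, and enough replicates individually reaching it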
A number is an active result; 0 = inactive; ? = inconclusive; - = no result given.

SMILES	T cruzi growth-1	GASC1 inh	IDH1 R132H inh	others
CCCC#Cc1ccc([C@@H]2[C@H](CO)N3CCCCN(S(=O)(=O)CC)C[C@@H]23)cc1	0	0	-
C[C@@H]1CCCCO[C@@H](CN(C)CC2CC2)[C@H](C)CN([C@H](C)CO)C(=O)c2cc(NC(=O)Nc3ccc(F)cc3)ccc2O1	0	0	-
COc1ccc(NC(=O)CNC(=O)c2ccc(OC)c(OC)c2)cc1Cl	-	-	0
CCN1[C@@H]2c3ccc(-c4ccccc4OC)c(=O)n3C[C@@H]2[C@@H](CO)[C@@H]1C(=O)Nc1nccs1	0	0	-
CC(Oc1ccc(Br)cc1)C(=O)NCc1ccco1 (stereo not given)	-	-	0
Cc1ccc(CCC(=O)Nc2ccccc2)o1	-	-	0
COc1ccc(CN(C)C[C@H]2Oc3ccc(NC(=O)Nc4cccc5ccccc45)cc3C(=O)N([C@H](C)CO)C[C@@H]2C)cc1	0	0	0
COc1ccc(OC)c(N(CC(=O)Nc2ccc(Br)cc2F)S(C)(=O)=O)c1	-	-	0
CC1C=NC(S(=O)(=O)N2CC[C@@H]3[C@H]2c2cc(-c4ccccc4)ccc2N(C)[C@H]3CO)=N1 (stereo not given in full)	?	0	-	T cruzi growth-2=101;T cruzi growth-3=0;NIH3T3 tox=0;NIH3T3 tox 2=0
CCCCCCC[C@@H](O)CC(=O)CCc1ccc(O)c(OC)c1	-	-	0
COc1ccccc1C#Cc1ccc2c(c1)O[C@@H](CN(C)Cc1cccnc1)[C@H](C)CN([C@@H](C)CO)S2(=O)=O	-	0	-
C[C@H](CO)N1C[C@H](C)[C@@H](CN(C)Cc2ccc(Oc3ccccc3)cc2)Oc2c(NC(=O)Nc3ccc4c(c3)OCO4)cccc2C1=O	?	0	-	T cruzi growth-2=109;T cruzi growth-3=0;NIH3T3 tox=0;NIH3T3 tox 2=0
O=C(C[C@@H]1CC[C@@H]2[C@H](COC[C@@H](O)CN2Cc2ccc3c(c2)OCO3)O1)Nc1ccc(-c2ccccc2)cc1	102	0	-	T cruzi growth-2=97;T cruzi growth-3=0;NIH3T3 tox=36;NIH3T3 tox 2=51
C[C@@H]1CCCCO[C@H](CN(C)C(=O)Nc2cccc3ccccc23)[C@@H](C)CN([C@@H](C)CO)C(=O)c2cc(NC(=O)c3ccccc3)ccc2O1	?	0	-	T cruzi growth-2=107;T cruzi growth-3=0;NIH3T3 tox=0;NIH3T3 tox 2=36
N#C[C@H]1[C@@H](c2ccccc2)[C@@H](CO)N1C(=O)Cc1ccccc1	101.8	0	0	T cruzi growth-2=0;T cruzi growth-3=0;NIH3T3 tox=0;NIH3T3 tox 2=0
CSc1ncc(Cl)c(C(=O)Nc2sc3c(c2C(=O)NCc2ccco2)CCC3)n1	-	-	0
CN1[C@@H]2c3ccc(-c4ccncc4)c(=O)n3C[C@@H]2[C@@H](CO)[C@@H]1C(=O)NC1Cc2ccccc2C1	0	0	-
Cc1cccc(S(=O)(=O)N2CC[C@@H]3[C@H]2c2cc(-c4ccccc4F)ccc2N(C)[C@H]3CO)c1	0	0	-
C[C@H]1CN([C@@H](C)CO)S(=O)(=O)c2ccc(C#Cc3cccc(F)c3)cc2O[C@H]1CN(C)C	0	0	0
O=C(N/N=C/c1ccc2ccccc2c1)c1ccccn1	-	-	0
COCC#Cc1ccc2c(c1)O[C@H](CN(C)Cc1ccncc1)[C@H](C)CN([C@@H](C)CO)S2(=O)=O	0	0	0
COCC#Cc1ccc([C@H]2[C@H](CO)N3CCCCN(S(=O)(=O)c4ccc(OC)cc4)C[C@@H]23)cc1	?	0	-	T cruzi growth-2=100;T cruzi growth-3=0;NIH3T3 tox=0;NIH3T3 tox 2=0
COc1ccc(NC(=O)Nc2ccc3c(c2)CC(=O)N([C@@H](C)CO)C[C@@H](C)[C@@H](CN(C)C(=O)Nc2ccccc2)O3)cc1	-	0	0
C[C@@H]1CCCCO[C@@H](CN(C)Cc2ccncc2)[C@@H](C)CN([C@H](C)CO)C(=O)c2cc(NC(=O)CCC(F)(F)F)ccc2O1	0	0	0
C[C@H](O)C#Cc1ccc2c(c1)O[C@@H](CN(C)Cc1cccnc1)[C@H](C)CN([C@@H](C)CO)S2(=O)=O	0	-	0
O=C(O)CCCCCCC(=O)N/N=C/c1ccc(S(=O)(=O)O)o1	-	-	0
